Assay results published in ChEMBL document CHEMBL4177566, “Rational design, synthesis and preliminary antitumor activity evaluation of a chlorambucil derivative with potent DNA/HDAC dual-targeting inhibitory activity” (Bioorg Med Chem Lett, 2017).
Active and inactive are the calls of the source. The rule behind the calls is not given here.

What was measured:
A-375 [1] = experiment: Anticlonogenic activity against human A375 cells at 2 to 16 uM after 7 days by crystal violet staining based assay; type: functional, cell-based
A-375 [2] = experiment: Induction of apoptosis in human A375 cells assessed as necrotic cells at 2 uM after 72 hrs by Annexin/propidium iodide staining based flow cytometry (reference value: 1.36%); type: functional
Homo sapiens = species on record: Homo sapiens; experiment: Induction of DNA damage in human A375 cells assessed as increase in gammaH2AX level at 16 uM after 48 hrs by high throughput assay relative to control; type: cell-based
In short: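 A375 cells were exposed for 48 h at 8 and 16 µM. Histone H2AX phosphorylation (γH2AX, a double-strand-break marker) was detected with the EpiQuik In Situ DNA Damage Assay kit following the maker's protocol. Results are expressed as percent of the untreated control, as mean ± SD (n=3), with a t-test for significance.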

A-375 [3] = experiment: Induction of apoptosis in human A375 cells assessed as early apoptotic cells at 2 uM after 72 hrs by Annexin/propidium iodide staining based flow cytometry (reference value: 1.62%); type: functional
A-375 [4] = experiment: Induction of apoptosis in human A375 cells assessed as necrotic cells at 16 uM after 72 hrs by Annexin/propidium iodide staining based flow cytometry (reference value: 1.36%); type: functional
A549 = experiment: Antiproliferative activity against human A549 cells after 72 hrs by CCK8 assay; type: functional, cell-based; conditions: for IC50: A549, 72 h
In short: (§1)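 CCK-8 viability read-out on four human cancer lines (HepG2, A549, HCT116, A375) over a range of concentrations. IC50 is the concentration that reduces viability to 50%. Values are means of three experiments.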

A-375 [5] = experiment: Induction of apoptosis in human A375 cells assessed as late apoptotic cells at 16 uM after 72 hrs by Annexin/propidium iodide staining based flow cytometry (reference value: 6.95%); type: functional
A-375 [6] = experiment: Induction of apoptosis in human A375 cells assessed as late apoptotic cells at 8 uM after 72 hrs by Annexin/propidium iodide staining based flow cytometry (reference value: 6.95%); type: functional
A-375 [7] = experiment: Induction of apoptosis in human A375 cells assessed as late apoptotic cells at 2 uM after 72 hrs by Annexin/propidium iodide staining based flow cytometry (reference value: 6.95%); type: functional
A-375 [8] = experiment: Induction of apoptosis in human A375 cells assessed as early apoptotic cells at 8 uM after 72 hrs by Annexin/propidium iodide staining based flow cytometry (reference value: 1.62%); type: functional
A-375 [9] = experiment: Induction of apoptosis in human A375 cells assessed as live cells at 8 uM after 72 hrs by Annexin/propidium iodide staining based flow cytometry (reference value: 86.07%); type: functional
HepG2 = experiment: Antiproliferative activity against human HepG2 cells after 72 hrs by CCK8 assay; type: functional, cell-based; conditions: for IC50: HepG2, 72 h; in short: as §1
A-375 [10] = experiment: Antiproliferative activity against human A375 cells after 72 hrs by CCK8 assay; type: functional, cell-based; conditions: for IC50: A-375, 72 h; in short: as §1
HCT-116 = experiment: Antiproliferative activity against human HCT116 cells after 72 hrs by CCK8 assay; type: functional, cell-based; conditions: for IC50: HCT-116, 72 h; in short: as §1
A-375 [11] = experiment: Cell cycle arrest in human A375 cells assessed as accumulation at S phase at 8 uM after 72 hrs by propidium iodide staining based flow cytometry (reference value: 3.8%); type: functional
A-375 [12] = experiment: Cell cycle arrest in human A375 cells assessed as accumulation at G2/M phase at 8 uM after 72 hrs by propidium iodide staining based flow cytometry (reference value: 12.6%); type: functional
A-375 [13] = experiment: Induction of apoptosis in human A375 cells assessed as live cells at 16 uM after 72 hrs by Annexin/propidium iodide staining based flow cytometry (reference value: 86.07%); type: functional
A-375 [14] = experiment: Induction of apoptosis in human A375 cells assessed as live cells at 2 uM after 72 hrs by Annexin/propidium iodide staining based flow cytometry (reference value: 86.07%); type: functional
A-375 [15] = experiment: Induction of apoptosis in human A375 cells assessed as necrotic cells at 8 uM after 72 hrs by Annexin/propidium iodide staining based flow cytometry (reference value: 1.36%); type: functional
A-375 [16] = experiment: Induction of apoptosis in human A375 cells assessed as early apoptotic cells at 16 uM after 72 hrs by Annexin/propidium iodide staining based flow cytometry (reference value: 1.62%); type: functional
A-375 [17] = experiment: Cell cycle arrest in human A375 cells assessed as accumulation at G0/G1 phase at 8 uM after 72 hrs by propidium iodide staining based flow cytometry (reference value: 83.6%); type: functional
A-375 [18] = experiment: Induction of apoptosis in human A375 cells after 72 hrs by Annexin/propidium iodide staining based flow cytometry; type: functional, cell-based
Histone deacetylase 1 = Histone deacetylase 1 (Homo sapiens, UniProt Q13547); experiment: Inhibition of recombinant human HDAC1 (482 residues) expressed in baculovirus infected insect cells preincubated with enzyme followed by flour de lys-green substrate addition measured after 1 hr by fluorescence assay
Sequence of Histone deacetylase 1 (Q13547 whole entry): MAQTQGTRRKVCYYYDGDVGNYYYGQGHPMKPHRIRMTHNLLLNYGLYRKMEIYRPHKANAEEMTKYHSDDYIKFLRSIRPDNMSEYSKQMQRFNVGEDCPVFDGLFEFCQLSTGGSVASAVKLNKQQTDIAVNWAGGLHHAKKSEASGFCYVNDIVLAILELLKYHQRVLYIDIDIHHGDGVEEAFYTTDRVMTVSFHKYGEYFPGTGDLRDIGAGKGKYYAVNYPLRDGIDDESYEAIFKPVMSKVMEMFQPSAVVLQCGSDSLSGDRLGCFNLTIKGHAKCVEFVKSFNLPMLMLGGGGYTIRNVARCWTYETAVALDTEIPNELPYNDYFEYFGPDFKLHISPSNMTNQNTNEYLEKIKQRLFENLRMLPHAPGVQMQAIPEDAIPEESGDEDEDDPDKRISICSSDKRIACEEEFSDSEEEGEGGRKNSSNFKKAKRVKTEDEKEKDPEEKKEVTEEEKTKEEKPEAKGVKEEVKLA

A-375 [19] = experiment: Anticlonogenic activity against human A375 cells after 7 days by crystal violet staining based assay; type: functional, cell-based
Histone deacetylase 2 = Histone deacetylase 2 (Homo sapiens, UniProt Q92769); experiment: Inhibition of recombinant human HDAC2 preincubated with enzyme followed by flour de lys-green substrate addition measured after 1 hr by fluorescence assay
Sequence of Histone deacetylase 2 (Q92769 whole entry): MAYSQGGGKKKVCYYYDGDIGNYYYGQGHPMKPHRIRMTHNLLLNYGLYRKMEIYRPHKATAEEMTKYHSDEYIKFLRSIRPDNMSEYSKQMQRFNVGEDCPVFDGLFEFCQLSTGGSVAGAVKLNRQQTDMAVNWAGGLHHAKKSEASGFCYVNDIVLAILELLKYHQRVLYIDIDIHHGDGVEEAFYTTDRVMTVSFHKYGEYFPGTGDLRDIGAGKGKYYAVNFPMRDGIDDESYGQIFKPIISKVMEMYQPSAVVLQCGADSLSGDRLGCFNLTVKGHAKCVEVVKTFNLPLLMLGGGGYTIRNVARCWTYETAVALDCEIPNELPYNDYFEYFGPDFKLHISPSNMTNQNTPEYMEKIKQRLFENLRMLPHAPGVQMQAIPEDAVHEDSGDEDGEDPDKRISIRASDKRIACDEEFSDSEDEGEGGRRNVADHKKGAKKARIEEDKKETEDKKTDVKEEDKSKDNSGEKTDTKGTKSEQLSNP

[20] = target: T1, Protein deacetylase HDAC6 (Homo sapiens, UniProt Q9UBN7); experiment: Inhibition of recombinant human His-tagged HDAC6 expressed in baculovirus infected insect cells preincubated with enzyme followed by flour de lys-green substrate addition measured after 1 hr by fluorescence assay
T1 sequence (Q9UBN7 whole entry): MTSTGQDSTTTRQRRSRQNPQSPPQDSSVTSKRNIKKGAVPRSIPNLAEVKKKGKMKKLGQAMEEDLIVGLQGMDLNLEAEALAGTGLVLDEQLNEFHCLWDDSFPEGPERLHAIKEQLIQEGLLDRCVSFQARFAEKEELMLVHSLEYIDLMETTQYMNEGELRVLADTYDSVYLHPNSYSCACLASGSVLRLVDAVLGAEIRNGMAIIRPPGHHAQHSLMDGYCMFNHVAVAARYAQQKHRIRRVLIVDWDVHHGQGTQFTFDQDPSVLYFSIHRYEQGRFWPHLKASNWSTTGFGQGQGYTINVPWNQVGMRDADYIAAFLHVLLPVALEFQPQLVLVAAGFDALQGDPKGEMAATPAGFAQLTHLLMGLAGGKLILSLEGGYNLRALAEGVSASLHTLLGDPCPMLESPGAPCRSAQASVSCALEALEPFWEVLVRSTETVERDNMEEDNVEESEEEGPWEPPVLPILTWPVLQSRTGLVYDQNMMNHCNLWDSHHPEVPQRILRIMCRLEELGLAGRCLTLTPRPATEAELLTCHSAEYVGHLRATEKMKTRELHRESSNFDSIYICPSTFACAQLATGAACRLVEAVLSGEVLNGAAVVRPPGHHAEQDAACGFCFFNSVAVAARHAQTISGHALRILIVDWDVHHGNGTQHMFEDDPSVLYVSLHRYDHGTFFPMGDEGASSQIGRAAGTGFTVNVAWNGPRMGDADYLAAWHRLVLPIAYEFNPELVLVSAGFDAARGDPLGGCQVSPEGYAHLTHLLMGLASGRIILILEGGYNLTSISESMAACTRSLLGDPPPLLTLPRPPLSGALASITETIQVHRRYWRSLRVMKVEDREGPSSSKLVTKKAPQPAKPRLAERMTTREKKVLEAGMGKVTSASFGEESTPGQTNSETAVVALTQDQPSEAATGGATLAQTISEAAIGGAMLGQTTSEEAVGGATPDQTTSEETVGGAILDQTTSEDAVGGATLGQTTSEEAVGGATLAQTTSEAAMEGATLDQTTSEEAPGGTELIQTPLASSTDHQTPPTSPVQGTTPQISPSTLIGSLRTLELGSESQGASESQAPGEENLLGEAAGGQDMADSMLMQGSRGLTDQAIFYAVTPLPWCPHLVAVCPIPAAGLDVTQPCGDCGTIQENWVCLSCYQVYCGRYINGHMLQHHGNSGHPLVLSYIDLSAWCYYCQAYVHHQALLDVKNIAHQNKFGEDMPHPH

[21] = target: Histone deacetylase (Homo sapiens) (UniProt Q13547+O15379+Q9UBN7+Q92769+Q9UQL6+Q8WUI4+Q9BY41+Q96DB2+P56524+Q9UKV0+Q969S8); experiment: Inhibition of HDAC in human HeLa nuclear extract up to 10000 uM preincubated with cells followed by flour de lys-green substrate addition measured after 1 hr by fluorescence assay

Row | Compound | Activity (A-375 [2]) [%] | Activity (Homo sapiens) [%] | Activity (A-375 [3]) [%] | Activity (A-375 [4]) [%] | IC50 (A549) [µM] | Activity (A-375 [5]) [%] | Activity (A-375 [6]) [%] | Activity (A-375 [7]) [%] | Activity (A-375 [8]) [%] | Activity (A-375 [9]) [%] | IC50 (HepG2) [µM] | IC50 (A-375 [10]) [µM] | IC50 (HCT-116) [µM] | Activity (A-375 [11]) [%] | Activity (A-375 [12]) [%] | Activity (A-375 [13]) [%] | Activity (A-375 [14]) [%] | Activity (A-375 [15]) [%] | Activity (A-375 [16]) [%] | Activity (A-375 [17]) [%] | also measured
1 | O=C(O)CCCc1ccc(N(CCCl)CCCl)cc1 [CHLORAMBUCIL] | 1.36 | 129 | 1.62 | 6.44 | 22.2 | 18.21 | 8.41 | 6.95 | 2.11 | 87.14 | 112 | 69.2 | 57.6 | 5.4 | 47.6 | 71.14 | 90.07 | 2.34 | 4.21 | 47 | Activity (A-375 [1]): Active
2 | O=C(CCCCCCC(=O)Nc1ccc(N(CCCl)CCCl)cc1)NO | 2.07 | 224 | 3.31 | 2.75 | 4.4 | 53.54 | 29.95 | 10.26 | 16.02 | 50.76 | 6.1 | 6.2 | 3.2 | 5.8 | 66.5 | 30.42 | 84.36 | 3.27 | 13.29 | 27.7 | Activity (A549): Dose-dependent effect; Activity (A-375 [18]): Dose-dependent effect; Activity (HepG2): Dose-dependent effect; Activity (A-375 [10]): Dose-dependent effect; IC50 (Histone deacetylase 1): 0.27 µM; Activity (HCT-116): Dose-dependent effect; Activity (A-375 [19]): Dose-dependent effect; IC50 (Histone deacetylase 2): 0.24 µM; IC50 [20]: 0.62 µM; inhibition [21]: Active
